Two compounds from ChEMBL document CHEMBL2311487, “Total synthesis of bicyclic depsipeptides spiruchostatins C and D and investigation of their histone deacetylase inhibitory and antiproliferative activities” (Eur J Med Chem, 2013) can be followed below.

The target in one experiment is Histone deacetylase. Briefly: Inhibition of class 1 HDAC (unknown origin). It counts as protein assay, Homo sapiens.
Experiment [1] is described as follows: Selectivity index, ratio of IC50 for mouse HDAC6 to IC50 for human HDAC1. A digest of the protocol: (§1)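 FLAG-tagged HDAC1 or HDAC6 was expressed in cells grown 24 h in DMEM, then lysed in Tris/NaCl/EDTA/NP40 buffer. The enzyme was immunoprecipitated with anti-FLAG M2 and eluted with FLAG peptide. It was incubated with Ac-KGLGK(Ac)-MCA (2 mM stock) and 100 μM DTT at 37 °C for 30 min, then trypsin at 37 °C for 15 min. AMC fluorescence was read. IC50 is the mean±SD of ≥3 curves. The ratios are computed from these IC50s.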

In experiment [2] the target is Histone deacetylase 1 (Homo sapiens) (UniProt Q13547). Kind of experiment: Ratio of FK228 IC50 to compound IC50 for human HDAC1 using Ac-KGLGK(Ac)-MCA as substrate after 30 mins by fluorescence assay. An outline of the steps:
as §1

The target in experiment [3] is Protein deacetylase HDAC6 (Mus musculus, UniProt Q9Z2V5). Briefly: Inhibition of mouse HDAC6 using Ac-KGLGK(Ac)-MCA as substrate after 30 mins by fluorescence assay.
In another experiment the test system is PC-3. Briefly: Growth inhibition of human PC3 cells by sulforhodamine B colorimetric method. It counts as functional. A digest of the protocol:
(§2)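 Tested in a human cancer cell line panel. Five concentrations were used per compound, spanning either 10^-10–10^-6 M or 10^-8–10^-4 M. Growth was read by sulforhodamine B colorimetry.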
For orientation: The SRB assay estimates cell density from bound dye.

A further experiment relates to DU-145. Briefly: Growth inhibition of human DU145 cells by sulforhodamine B colorimetric method. In kind it is functional. An outline of the steps: as §2
In a further experiment the test system is MKN-45. Briefly: Growth inhibition of human MKN45 cells by sulforhodamine B colorimetric method. In kind it is functional. A digest of the protocol: as §2
In a further experiment the test system is MKN-74. Briefly: Growth inhibition of human MKN74 cells by sulforhodamine B colorimetric method. It counts as functional. A digest of the protocol: as §2
The next experiment has as its system MKN-28. Briefly: Growth inhibition of human MKN28 cells by sulforhodamine B colorimetric method. It counts as functional. An outline of the steps:
as §2

A further experiment has as its system MKN-7. Kind of experiment: Growth inhibition of human MKN7 cells by sulforhodamine B colorimetric method. In kind it is functional. A digest of the protocol: as §2
The test system of another experiment is St-4. Briefly: Growth inhibition of human St-4 cells by sulforhodamine B colorimetric method. In kind it is functional. An outline of the steps: as §2
Experiment [4] in a line: Growth inhibition of human MKN1 cells by sulforhodamine B colorimetric method. It counts as functional. The settings on record: MKN-1. An outline of the steps: as §2
Experiment [5] can be described thus: Growth inhibition of human RXF631L cells by sulforhodamine B colorimetric method. It counts as functional. The settings on record: RXF 631. A digest of the protocol:
as §2

Another experiment concerns ACHN. Kind of experiment: Growth inhibition of human ACHN cells by sulforhodamine B colorimetric method. In kind it is functional. An outline of the steps: as §2
The next experiment concerns SK-OV-3. Kind of experiment: Growth inhibition of human SKOV3 cells by sulforhodamine B colorimetric method. In kind it is functional. A digest of the protocol: as §2
For another experiment, the system named is OVCAR-5. Briefly: Growth inhibition of human OVCAR5 cells by sulforhodamine B colorimetric method. In kind it is functional. An outline of the steps:
as §2

Another experiment has as its system OVCAR-8. Kind of experiment: Growth inhibition of human OVCAR8 cells by sulforhodamine B colorimetric method. It counts as functional. An outline of the steps:
as §2

The next experiment deals with OVCAR-4. Briefly: Growth inhibition of human OVCAR4 cells by sulforhodamine B colorimetric method. It counts as functional. An outline of the steps: as §2
Another experiment has as its system LOX IMVI. Kind of experiment: Growth inhibition of human LOXIMVI cells by sulforhodamine B colorimetric method. It counts as functional. A digest of the protocol: as §2
Another experiment has as its system OVCAR-3. Kind of experiment: Growth inhibition of human OVCAR3 cells by sulforhodamine B colorimetric method. It counts as functional. A digest of the protocol: as §2
The subject of a further experiment is DMS-273. Kind of experiment: Growth inhibition of human DMS273 cells by sulforhodamine B colorimetric method. In kind it is functional. An outline of the steps:
as §2

Another experiment deals with DMS-114. Briefly: Growth inhibition of human DMS114 cells by sulforhodamine B colorimetric method. It counts as functional. An outline of the steps: as §2
Another experiment has as its system NCI-H460. Kind of experiment: Growth inhibition of human NCI-H460 cells by sulforhodamine B colorimetric method. It counts as functional. An outline of the steps:
as §2

A further experiment deals with A549. Briefly: Growth inhibition of human A549 cells by sulforhodamine B colorimetric method. It counts as functional. A digest of the protocol:
as §2

The next experiment concerns NCI-H522. Kind of experiment: Growth inhibition of human NCI-H522 cells by sulforhodamine B colorimetric method. In kind it is functional. An outline of the steps: as §2
A further experiment relates to NCI-H23. Kind of experiment: Growth inhibition of human NCI-H23 cells by sulforhodamine B colorimetric method. It counts as functional. An outline of the steps: as §2
For a further experiment, the system named is NCI-H226. Briefly: Growth inhibition of human NCI-H226 cells by sulforhodamine B colorimetric method. It counts as functional. An outline of the steps: as §2
A further experiment concerns HCT-116. Briefly: Growth inhibition of human HCT116 cells by sulforhodamine B colorimetric method. It counts as functional. A digest of the protocol: as §2
Another experiment deals with HT-29. Briefly: Growth inhibition of human HT-29 cells by sulforhodamine B colorimetric method. It counts as functional. A digest of the protocol: as §2
Another experiment deals with HCT-15. Briefly: Growth inhibition of human HCT15 cells by sulforhodamine B colorimetric method. In kind it is functional. A digest of the protocol: as §2
Experiment [6] can be described thus: Growth inhibition of human HCC2998 cells by sulforhodamine B colorimetric method. As to conditions: HCC 2998. In kind it is functional. A digest of the protocol:
as §2

In another experiment the test system is KM12. Kind of experiment: Growth inhibition of human KM12 cells by sulforhodamine B colorimetric method. It counts as functional. A digest of the protocol: as §2
For a further experiment, the system named is SNB-78. Kind of experiment: Growth inhibition of human SNB78 cells by sulforhodamine B colorimetric method. In kind it is functional. An outline of the steps:
as §2

Another experiment has as its system SNB-75. Kind of experiment: Growth inhibition of human SNB75 cells by sulforhodamine B colorimetric method. It counts as functional. A digest of the protocol:
as §2

The subject of another experiment is SF-539. Briefly: Growth inhibition of human SF539 cells by sulforhodamine B colorimetric method. In kind it is functional. An outline of the steps: as §2
The subject of another experiment is SF-295. Briefly: Growth inhibition of human SF295 cells by sulforhodamine B colorimetric method. It counts as functional. A digest of the protocol: as §2
Another experiment concerns U-251. Briefly: Growth inhibition of human U251 cells by sulforhodamine B colorimetric method. In kind it is functional. An outline of the steps:
as §2

Another experiment deals with SF-268. Briefly: Growth inhibition of human SF268 cells by sulforhodamine B colorimetric method. It counts as functional. An outline of the steps:
as §2

Another experiment concerns MDA-MB-231. Briefly: Growth inhibition of human MDA-MB-231 cells by sulforhodamine B colorimetric method. It counts as functional. A digest of the protocol: as §2
The subject of the next experiment is MCF7. Kind of experiment: Growth inhibition of human MCF7 cells by sulforhodamine B colorimetric method. In kind it is functional. An outline of the steps:
as §2

Experiment [7] can be described thus: Growth inhibition of human HBC5 cells by sulforhodamine B colorimetric method. It counts as functional. A digest of the protocol: as §2
Experiment [8] can be described thus: Growth inhibition of human BSY1 cells by sulforhodamine B colorimetric method. It counts as functional. The settings on record: BSY-1. An outline of the steps:
as §2

A short description of experiment [9]: Growth inhibition of human HBC4 cells by sulforhodamine B colorimetric method. In kind it is functional. An outline of the steps: as §2

Sequence of Histone deacetylase 1 (Homo sapiens) (Q13547 whole entry): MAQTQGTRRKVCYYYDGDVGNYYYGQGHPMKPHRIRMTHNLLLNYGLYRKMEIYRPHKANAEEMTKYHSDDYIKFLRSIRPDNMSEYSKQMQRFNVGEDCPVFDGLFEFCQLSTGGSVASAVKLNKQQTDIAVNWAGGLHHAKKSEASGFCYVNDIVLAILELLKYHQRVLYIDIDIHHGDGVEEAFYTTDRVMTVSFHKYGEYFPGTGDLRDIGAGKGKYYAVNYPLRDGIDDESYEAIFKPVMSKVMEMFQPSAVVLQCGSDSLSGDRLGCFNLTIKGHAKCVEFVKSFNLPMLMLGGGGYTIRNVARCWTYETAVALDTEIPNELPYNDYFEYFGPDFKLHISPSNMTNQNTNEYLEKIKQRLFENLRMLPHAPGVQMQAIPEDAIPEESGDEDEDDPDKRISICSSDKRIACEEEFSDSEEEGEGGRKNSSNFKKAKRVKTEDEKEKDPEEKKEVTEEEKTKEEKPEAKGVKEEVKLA
Sequence of Protein deacetylase HDAC6 (Q9Z2V5 whole entry): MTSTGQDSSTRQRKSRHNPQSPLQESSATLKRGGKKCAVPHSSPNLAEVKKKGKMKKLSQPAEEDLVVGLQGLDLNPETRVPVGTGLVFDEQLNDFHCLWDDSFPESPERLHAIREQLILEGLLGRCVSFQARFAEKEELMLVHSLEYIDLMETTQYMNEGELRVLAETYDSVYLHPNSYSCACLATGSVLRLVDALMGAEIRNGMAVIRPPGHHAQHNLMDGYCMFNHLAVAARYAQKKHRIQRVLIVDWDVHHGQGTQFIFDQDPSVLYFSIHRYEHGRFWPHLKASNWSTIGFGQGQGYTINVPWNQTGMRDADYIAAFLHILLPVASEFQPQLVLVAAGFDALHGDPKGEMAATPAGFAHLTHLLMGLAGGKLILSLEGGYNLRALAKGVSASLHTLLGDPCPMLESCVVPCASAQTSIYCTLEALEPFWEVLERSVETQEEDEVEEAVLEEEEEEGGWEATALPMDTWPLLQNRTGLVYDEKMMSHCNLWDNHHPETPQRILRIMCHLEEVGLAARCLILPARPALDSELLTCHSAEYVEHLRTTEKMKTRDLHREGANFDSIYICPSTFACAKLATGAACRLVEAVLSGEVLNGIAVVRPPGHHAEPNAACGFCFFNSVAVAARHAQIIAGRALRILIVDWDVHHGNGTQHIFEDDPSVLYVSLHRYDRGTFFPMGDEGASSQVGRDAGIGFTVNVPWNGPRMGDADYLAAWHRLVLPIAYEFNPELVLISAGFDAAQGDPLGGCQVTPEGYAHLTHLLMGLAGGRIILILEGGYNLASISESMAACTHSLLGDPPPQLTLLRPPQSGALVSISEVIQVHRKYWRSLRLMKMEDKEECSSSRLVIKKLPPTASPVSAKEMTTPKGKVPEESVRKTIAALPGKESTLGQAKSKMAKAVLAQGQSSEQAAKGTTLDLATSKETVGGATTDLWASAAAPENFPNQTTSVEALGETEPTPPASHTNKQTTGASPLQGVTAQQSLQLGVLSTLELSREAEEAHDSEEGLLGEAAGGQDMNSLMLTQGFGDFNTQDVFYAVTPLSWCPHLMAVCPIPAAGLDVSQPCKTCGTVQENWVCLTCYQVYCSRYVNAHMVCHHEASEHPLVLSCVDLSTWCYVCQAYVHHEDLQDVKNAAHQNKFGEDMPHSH

`CCC(C)[C@H]1NC(=O)[C@H]2CSSCC/C=C/[C@H](CC(=O)N[C@H](C)C(=O)N2)OC(=O)C[C@@H]1O` (stereo partly drawn) [spiruchostatin B] returned a half-maximal inhibitory concentration (IC50) against Histone deacetylase of 2.2 nM.
As to `CC(C)[C@H]1NC(=O)[C@H]2CSSCC/C=C/[C@H](CC(=O)N[C@H](C(C)C)C(=O)N2)OC(=O)C[C@@H]1O` [spiruchostatin D], the figures for the Ratio IC50 in [1] and in experiment [2] were 320 and 3, respectively. Besides, the half-inhibitory concentration (IC50) in experiment [3] turned out to be 240 nM. Also, the GI50 in the experiment with PC-3 is 8.7 nM; in the experiment on DU-145, 4 nM; in the experiment on MKN-45, 9.6 nM; in the experiment on MKN-74, 2.9 nM; with MKN-28 it was 9.5 nM; in the experiment with MKN-7, 5.8 nM. For the same compound, the GI50 in the experiment on St-4 was found to be 16 nM; in [4], 2 nM; in experiment [5], 5.9 nM; with ACHN, 21 nM; in the experiment on SK-OV-3, 2.3 nM; with OVCAR-5 it was 1.2 nM. For the same compound, the GI50 in the experiment with OVCAR-8 is 2.7 nM; with OVCAR-4, 4.7 nM; in the experiment on LOX IMVI it was 1.8 nM; in the experiment with OVCAR-3, 2.2 nM; in the experiment on DMS-273, 5.1 nM; in the experiment on DMS-114, 3.6 nM. The GI50 amounted to 2.8 nM in the experiment with NCI-H460; 0.97 nM with A549; 0.39 nM in the experiment with NCI-H522; 2.5 nM with NCI-H23; 4 nM in the experiment with NCI-H226; 1.3 nM in the experiment with HCT-116. Also, the GI50 worked out at 2.2 nM with HT-29; 210 nM in the experiment on HCT-15; 1.5 nM in experiment [6]; 2.6 nM with KM12; 41 nM with SNB-78; 1.9 nM in the experiment on SNB-75. Besides, the 50% growth inhibitory concentration (GI50) in the experiment with SF-539 is 0.58 nM; in the experiment on SF-295, 5.1 nM; in the experiment with U-251, 2.7 nM; in the experiment on SF-268, 3.5 nM; in the experiment with MDA-MB-231, 1.7 nM; in the experiment on MCF7, 2.9 nM. The GI50 in experiment [7] was determined as 18 nM; in experiment [8], 5.2 nM; in experiment [9], 4.1 nM.

In general, IC50 refers to the concentration at which inhibition is half-maximal. Lower therefore signals inhibition by little substance. One may read the GI50 as the concentration that inhibits growth by half. A lower GI50 goes with greater sensitivity of the cells.
